Converted amounts (≈) assume the structure as drawn. The source made the active and inactive calls. The calls are words filed in the database; no cut-off is given here.
Legend:
Autotaxin [1] = molecular target: T1, Autotaxin (Homo sapiens, UniProt Q13822); assay: Inhibition of human ATX expressed in HEK293 Flp-In cells using LPC as substrate measured every 30 sec for 90 mins by fluorescence assay; format: cell-based
Autotaxin [2] = molecular target: T1, Autotaxin; assay: Inhibition of recombinant human ATX using bisP-nitrophenyl phosphate as substrate measured after 30 mins
Autotaxin [3] = molecular target: T1, Autotaxin; assay: Inhibition of ATX in human MDA-MB-435S cells using lysophosphatidyl choline as substrate preincubated for 15 mins followed by substrate addition measured after 90 mins; format: cell-based
[4] = Lipophilicity, log D of the compound at pH 7.4 by chromatographic method; format: physicochemical; details: buffer
[5] = Kinetic aqueous solubility by CLND method; format: physicochemical; details: read-out: Kinetic_solubility
[6] = Apparent permeability of the compound at pH 7.4; format: physicochemical; details: not told
Autotaxin [7] = molecular target: T1, Autotaxin; assay: Noncompetitive inhibition of human ATX expressed in HEK293 Flp-in cells up to 800 nM using varying lysophosphatidyl choline substrate level by Lineweaver-Burk plot analysis; format: cell-based
Procedure, shortened: (§1)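 hATX from HEK293 Flp-In cells; choline release from LPC coupled to choline oxidase/HRP/homovanillic acid fluorescence in Tris pH 7.4 buffer with CaCl2 and Triton X-100. Activity measured across varying LPC concentrations at fixed inhibitor concentrations; mixed-inhibition model fitted to obtain alpha (near 1 taken as noncompetitive), with Lineweaver-Burk double-reciprocal plots for display.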

Autotaxin [8] = molecular target: T1, Autotaxin; assay: Noncompetitive inhibition of human ATX expressed in HEK293 Flp-in cells up to 11 nM using varying lysophosphatidyl choline substrate level by Lineweaver-Burk plot analysis; format: cell-based; procedure, shortened: as §1
Autotaxin [9] = molecular target: T1, Autotaxin; assay: Inhibition of ATX (unknown origin) using lysophosphatidyl choline as substrate
Procedure, shortened: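 Human ATX produced in HEK293 Flp-In cells, 20 nM, incubated with 150 μM LPC(18:1) in 50 mM Tris pH 7.4, 0.01% Triton X-100, 50 mM CaCl2 with choline oxidase (1 U/ml), HRP (2 U/ml) and 2 mM homovanillic acid. Choline release read as HVA fluorescence, ex/em 320/450 nm, every 30 s for 90 min. Screen 400 nM–100 μM (n = 3); 10-point curves 0.3 nM–10 μM, n = 2.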

Row | SMILES | IC50 (Autotaxin [1]; read-out: IC50) | IC50 (Autotaxin [2]) | also measured
1 | Cc1c(Cc2cccc(C(=O)O)n2)c2ccccc2n1-c1cnn(C)c1 | > 30 µM | – | –
2 | Cc1c(Sc2cccc(C(=O)O)c2)c2ccccc2n1-c1ccccc1 | > 5 µM | > 30 µM | –
3 | Cc1c(Cc2cccc(C(=O)O)c2)c2ccc(Cl)cc2n1-c1cnn(C)c1 | 0.66 µM | 0.033 µM | –
4 | Cc1c(Sc2cccc(C(=O)O)c2)c2ccc(Cl)cc2n1C1CCCC1 | 20 to 25 µM | > 4 µM | –
5 | Cc1[nH]c2cc(Cl)ccc2c1Sc1cccc(C(=O)O)c1 | 0.747 µM | 0.29 µM | –
6 | Cc1c(Oc2cccc(C(=O)O)c2)c2ccccc2n1-c1cnn(C)c1 | > 30 µM | – | –
7 | Cc1c(Cc2cccc(C(=O)O)c2)c2ccccc2n1-c1cnn(C)c1 | > 30 µM | – | –
8 | Cc1c(Sc2cccc(C(=O)O)c2)c2ccc(Cl)cc2n1-c1ccccc1 | 0.081 µM | 0.005 µM | IC50 (Autotaxin [3]): < 0.3 µM
9 | COc1ccc2c(Sc3cccc(C(=O)O)n3)c(C)n(-c3cnn(C)c3)c2c1 | 0.124 µM | 0.075 µM | –
10 | Cc1c(SCCCC(=O)O)c2ccc(Cl)cc2n1-c1cnn(C)c1 | > 30 µM | – | –
11 | Cc1c(Sc2cccc(C(=O)O)n2)c2ccc(Cl)cc2n1C1CCCC1 | > 2.8 µM | 2 µM | chromatographic logD [4]: 4.05; solubility kinetic [5]: 336 µM (≈ 130 µg/mL); Papp [6]: 290 nm/s
12 | Cc1c(Sc2cccc(C(=O)O)n2)c2ccc(Cl)cc2n1-c1ccccc1 | – | – | IC50 (Autotaxin [1]; hek293): Nd(Insoluble); chromatographic logD [4]: 4.3; solubility kinetic [5]: 485 µM (≈ 192 µg/mL); Papp [6]: 155 nm/s
13 | Cc1cc2ccc(Cl)cc2n1-c1cnn(C)c1 | > 30 µM | – | –
14 | Cc1c(Sc2cccc(C(=O)O)n2)c2cc(Cl)ccc2n1-c1cnn(C)c1 | 0.258 µM | – | –
15 | Cc1c(Sc2cccc(C(=O)O)n2)c2ccc(Cl)cc2n1-c1cnn(C)c1 | 0.004 µM | 0.022 µM | chromatographic logD [4]: 2.7; solubility kinetic [5]: 377 µM (≈ 150 µg/mL); Papp [6]: 23 nm/s; IC50 (Autotaxin [3]): < 0.3 µM
16 | Cn1cc(-c2cccc(Sc3cccc(C(=O)O)n3)c2)cn1 | – | – | inhibition (Autotaxin [1]): inactive
17 | Cc1c(Sc2cccc(C(=O)O)n2)c2ccccc2n1-c1ccccc1 | > 30 µM | – | –
18 | Cc1c(Cc2cccc(C(=O)O)n2)c2ccc(Cl)cc2n1-c1cnn(C)c1 | 0.339 µM | 0.089 µM | –
19 | Cc1c(Sc2cccc(C(=O)O)n2)c2ccc(F)cc2n1-c1ccn(C)n1 | 0.349 µM | 0.816 µM | –
20 | Cc1c(Sc2cccc(C(=O)O)c2)c2ccc(Cl)cc2n1C | 1.2 µM | 0.1 µM | inhibition (Autotaxin [8]): Active; IC50 (Autotaxin [9]): > 1 µM
21 | Cc1c(Sc2cccc(C(=O)O)n2)c2ccccc2n1C1CCCC1 | > 30 µM | – | –
22 | Cc1c(Sc2cccc(C(=O)O)c2F)c2ccc(Cl)c(F)c2n1CC(=O)N1CC2(CC2)c2ccccc21 | – | – | IC50 (Autotaxin [9]): 0.002 µM
23 | Cc1c(SCCCC(=O)O)c2ccccc2n1-c1cnn(C)c1 | > 10 µM | – | –
24 | Cc1c(Sc2cccc(C(=O)O)c2)c2ccc(Cl)cc2n1-c1cnn(C)c1 | 0.011 µM | – | chromatographic logD [4]: 3.36; solubility kinetic [5]: 556 µM (≈ 221 µg/mL); Papp [6]: 64 nm/s; IC50 (Autotaxin [3]): < 0.3 µM
25 | Cc1c(Oc2cccc(C(=O)O)c2)c2ccc(Cl)cc2n1-c1cnn(C)c1 | 0.726 µM | 0.204 µM | –

Now from value to molecule, other results behind:

Row | IC50 (Autotaxin [1]; read-out: IC50) | IC50 (Autotaxin [2]) | SMILES | also measured
26 | > 30 µM | – | Cc1c(Sc2cccc(C(=O)O)n2)c2c(Cl)cccc2n1-c1cnn(C)c1 | –
27 | > 30 µM | – | Cc1c(Sc2cccc(C(=O)O)n2)c2ccccc2n1C | –
28 | 0.025 µM | 0.085 µM | Cc1ccc2c(Sc3cccc(C(=O)O)n3)c(C)n(-c3cnn(C)c3)c2c1 | –
29 | > 30 µM | – | Cc1[nH]c2ccccc2c1Sc1cccc(C(=O)O)c1 | –
30 | 1.7 µM | 5.7 µM | Cc1c(Sc2cccc(C(=O)O)n2)c2ccccc2n1-c1cnn(C)c1 | inhibition (Autotaxin [7]): Active
31 | 0.031 µM | > 4 µM | Cc1c(Sc2cccc(C(=O)O)n2)c2ccc(Cl)cc2n1C | chromatographic logD [4]: 2.68; solubility kinetic [5]: 300 µM (≈ 99.8 µg/mL); Papp [6]: 32 nm/s
32 | > 8 µM | – | Cc1[nH]c2cccc(C)c2c1Sc1cccc(C(=O)O)n1 | –
33 | 3 to 3.5 µM | – | Cc1c(Sc2cccc(C(=O)O)n2)c2c(F)cccc2n1-c1ccn(C)n1 | –
34 | 0.025 µM | 0.604 µM | Cc1[nH]c2cc(Cl)ccc2c1Sc1cccc(C(=O)O)n1 | chromatographic logD [4]: 2.19; solubility kinetic [5]: ≥ 395 µM; Papp [6]: 11 nm/s
35 | > 30 µM | – | Cc1[nH]c2ccccc2c1Sc1cccc(C(=O)O)n1 | –
36 | > 20 µM | – | Cc1[nH]c2cc(F)ccc2c1Sc1cccc(C(=O)O)n1 | –
37 | > 10 µM | – | Cc1cccc2c1c(Sc1cccc(C(=O)O)n1)c(C)n2-c1cnn(C)c1 | –
38 | > 30 µM | – | COc1cccc2c1c(Sc1cccc(C(=O)O)n1)c(C)n2-c1cnn(C)c1 | –
